Measured values published in ChEMBL document CHEMBL4819082, “Ximaoglaucumins A - F, new cembranoids with anti-inflammatory activities from the South China Sea soft coral Sarcophyton glaucum” (Bioorg Med Chem, 2021).

Legend:
BV-2 [1] = experiment: Antiinflammatory activity against mouse BV2 cells assessed as reduction in LPS-induced NO production at 10 uM incubated for 2 hrs followed by LPS stimulation and measured after 24 hrs by Griess reagent based assay relative to control; assay type: functional; details: BV-2, 26 h
Outline: (§1)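 BV-2 cells were seeded at 2.0×10^5 cells/mL in DMEM high-glucose with 10% FBS and grown 24 h at 37 °C, 5% CO₂. They were pretreated with compound for 2 h, then exposed to LPS at 100 ng/mL for 24 h. Medium was mixed 1:1 with Griess buffer for 15 min at room temperature and read at 540 nm. Nitrite came from a sodium nitrite standard curve and was normalized to the LPS-group mean (100%).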

[2] = Cytotoxicity against mouse BV2 cells assessed as cell viability at 10 uM measured after 24 hrs by MTT assay; assay type: cell-based, BV-2; details: read-out: Activity
Outline: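 BV-2 cells were seeded at 1.25×10^4 cells/mL and grown 24 h at 37 °C, 5% CO₂. They were then exposed to compound for 24 h, with 0.5 mg/mL MTT added for the final 3 h. Absorbance was read at 490 nm, and viability was normalized to the untreated control mean (100%).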

BV-2 [3] = experiment: Antiinflammatory activity against mouse BV2 cells assessed as reduction in LPS-induced IL-1beta mRNA expression incubated for 2 hrs followed by LPS stimulation and measured after 6 hrs by qRT-PCR analysis; assay type: functional, cell-based; details: time 8.0 hrs
Outline: (§2)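 BV-2 microglia were seeded at 1 × 10⁵ cells/mL, pretreated with compound for 2 h, then given LPS at 100 ng/mL for 6 h. Total RNA was extracted with Trizol and reverse-transcribed to cDNA, and IL-1β or IL-6 transcripts were quantified.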

BV-2 [4] = experiment: Antiinflammatory activity against mouse BV2 cells assessed as reduction in LPS-induced IL-6 mRNA expression incubated for 2 hrs followed by LPS stimulation and measured after 6 hrs by qRT-PCR analysis; assay type: functional, cell-based; details: time 8.0 hrs; outline: as §2
BV-2 [5] = experiment: Antiinflammatory activity against mouse BV2 cells assessed as reduction in LPS-induced NO production at 20 uM incubated for 2 hrs followed by LPS stimulation and measured after 24 hrs by Griess reagent based assay relative to control; assay type: functional; details: BV-2, 26 h; outline: as §1

SMILES | NO production (% of LPS) at 10 µM (BV-2 [1]) | viability at 24 h, 10 µM [2] | inhibition (BV-2 [3]) | inhibition (BV-2 [4]) | NO production (% of LPS) at 20 µM (BV-2 [5])
C/C1=C\CC[C@](C)(O)[C@H]2C=C(C(C)C)[C@H](C/C(C)=C/CC1)O2 | 82% | 99.2% |  |  | 
C/C1=C\C=C(\C(C)C)[C@@H](O)C/C(C)=C/CC/C(C)=C/CC1 | 67.8% | 106% | Dose-Dependent Effect | Dose-Dependent Effect | 
CC(=O)O[C@H]1C/C(C)=C/CCC(C)(O)/C=C/C/C(C)=C/C=C\1C(C)C (stereo partly specified) | 74.4% | 97.2% |  |  | 
C=C1CC/C=C(\C)C[C@H](O)/C(C(C)C)=C\C=C(/C)CC[C@H]1O | 84.6% | 102% |  |  | 
C=C1C[C@H](O)/C(C(C)C)=C\C=C(/C)CC/C=C(\C)CC[C@H]1O | 75.9% | 96% |  |  | 
C/C1=C\C=C(\C(C)C)CC/C(C)=C/CC/C(C)=C/CC1 | 85.5% | 100% |  |  | 
Oc1ccc(/C=C/c2cc(O)cc(O)c2)cc1 [RESVERATROL] |  |  |  |  | 74.3%
C=C1C[C@H](O)/C(C(C)C)=C\C=C(/C)CC/C=C(\C)CC[C@@H]1OO | 74.2% | 103% |  |  | 
C/C1=C\C=C(\C(C)C)CC/C(C)=C/CCC(C)(O)/C=C/C1 (stereo unspecified) | 80.2% | 101% |  |  | 
CC(=O)OC/C1=C\CC/C(C)=C/CC[C@](C)(O)[C@H]2C=C(C(C)C)[C@H](C1)O2 | 92.7% | 102% |  |  | 
C/C1=C\C=C(\C(C)C)[C@@H](O)C[C@]2(C)O[C@H]2CC/C(C)=C/CC1 | 77.9% | 101% |  |  | 
C/C1=C\[C@H]2O[C@](C)(CC[C@H]2C(C)C)[C@@H](O)CC/C(C)=C/CC1 | 87.2% | 99.9% |  |  | 
C/C1=C\C=C(\C(C)C)[C@@H](O)[C@H](O)/C(C)=C/CC/C(C)=C/CC1 | 68.7% | 101% | Dose-Dependent Effect | Dose-Dependent Effect | 
C/C1=C\CC/C(C)=C/C=C(/C(C)C)[C@@H](O)C[C@](C)(O)/C=C/C1 | 79.5% | 95.2% |  |  | 
C=C1CC/C=C(\C)C[C@H](OC(C)=O)/C(C(C)C)=C\C=C(/C)CC[C@H]1O | 74.5% | 108% |  |  | 
C/C1=C\CC[C@](C)(O)/C=C/[C@H](C(C)C)CC/C(C)=C/CC1 | 76.5% | 106% |  |  | 
C/C1=C/C=C(/C(C)C)[C@@H](O)C/C(C)=C/CC/C(C)=C/CC1 | 88.8% | 103% |  |  | 
CC(=O)OC/C1=C\CC/C(C)=C/CC/C(C)=C/C=C(/C(C)C)[C@@H](O)C1 | 71.3% | 111% |  |  | 
C/C1=C\CC/C(C)=C/C=C(/C(C)C)[C@@H](O)C[C@@](C)(OO)/C=C/C1 | 85.3% | 104% |  |  | 
